Screening data: PubChem, The Scripps Research Institute Molecular Screening Center
Most compounds without a hit are left out; they make up all but 3.3% or so of the library.
rCAG binder: r(CAG) repeat RNA binding. 370,000 compounds, 1.3% hits. inhibition, % at 3 µM. TO-PRO-1 dye displacement fluorescence;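 active = inhibition above the plate cutoff, the mean of all test compounds on that plate plus 3 SD, cut at about 35% in these data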;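 note: 0% = DMSO alone and 100% = 100 µM mitoxantrone as full dye displacement; higher means more dye released from RNA so lower well fluorescence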
SIAE primary: blocks human sialic acid acetylesterase; Q9HAT2; 370,000 compounds, 0.69% hits; inhibition, % at 9.66 µM; SIAE FP-Rh probe binding, fluorescence polarization;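 active = inhibition above a cutoff: mean of compounds within the control limits plus 3 SD of those, cut at about 17% in these data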;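 note: 0% = plate median of compound wells and 100% = probe without SIAE protein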
mABHD4 FP: inhibits mouse alpha/beta hydrolase domain 4; Q8VD66; purified mABHD4, FP-Rh probe fluorescence polarization; inhibition, % at 8.92 µM; 370,000 compounds, 0.54% hits; AID 720543;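 active = inhibition exceeding the mean over every tested compound plus 3 SD, cut at about 30% in these data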;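 note: 0% = plate median of compound wells and 100% = S159A mutant with DMSO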
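Material: mouse ABHD4 enzyme, wild type; Benchmarks: S159A mutant high control, sample median low control; Buffer or medium: HEPES pH 7.0, NaCl, Pluronic buffer; Signal: fluorescence polarization; Read-out: percent inhibition of probe binding, normalized to plate controls; Timing: pre-incubation 45 min, probe exposure 60 min, at 25 °C; Dosing: 8.92 µM, single dose.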
PRMT1 FP inh: PRMT1 (human) inhibition, primary screen. 370,000 compounds, 1.3% hits. Q99873. recombinant PRMT1, activity-based probe fluorescence polarization. AID 652257. inhibition, % at 2.79 µM;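 active = inhibition above about 21% made by adding two undisclosed values, limit read from the data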
Target sequence (Q99873 whole entry, looked up): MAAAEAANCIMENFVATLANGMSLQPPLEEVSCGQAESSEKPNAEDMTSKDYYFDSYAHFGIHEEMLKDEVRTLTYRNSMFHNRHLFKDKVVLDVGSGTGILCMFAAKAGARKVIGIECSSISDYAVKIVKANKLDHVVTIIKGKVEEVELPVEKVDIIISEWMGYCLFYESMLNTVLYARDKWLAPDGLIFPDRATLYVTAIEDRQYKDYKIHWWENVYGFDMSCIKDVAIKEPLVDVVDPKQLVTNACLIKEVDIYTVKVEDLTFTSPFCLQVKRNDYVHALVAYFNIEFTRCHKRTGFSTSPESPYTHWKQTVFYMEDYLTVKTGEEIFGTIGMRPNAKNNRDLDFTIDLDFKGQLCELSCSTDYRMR
TCR-CD3 inh: human TCR-CD3 binding inhibition. TAMRA-labeled TCR probe fluorescence, biochemical. inhibition, % at 9.4 µM. AID 651800. 360,000 compounds, 0.37% hits; in the data active = inhibition above about 19%;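 note: recombinant mutant TCR 2C K166C tagged with TAMRA read by polarization; 0% = receptor in buffer alone and 100% = receptor with positive control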
rCAG bind conf: r(CAG) RNA repeat binding, confirmation; TO-PRO-1 dye displacement fluorescence; 4,300 compounds, 70% hits; inhibition, % at 3 µM; shares compounds with rCAG binder;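 active = inhibition above a per-plate cutoff, the mean inhibition of sample wells plus 3 SD, cut at about 35% in these data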;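 note: loss of TO-PRO-1 fluorescence as compound displaces dye from 1x1 AA loop RNA; 0% = DMSO only wells and 100% = 100 µM mitoxantrone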
DNA CAG counter: DNA CAG dye complex inhibition counter-screen. shares compounds with rCAG binder. inhibition, % at 3 µM. 4,300 compounds, 94% hits. d(CAG) DNA oligo TO-PRO-1 dye displacement, fluorescence. AID 652068;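 active = inhibition above its plate's cutoff, the mean test-well inhibition plus 3 SD, cut at about 4.8% in these data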;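 note: 0% = DNA dye mix with DMSO and 100% = 100 µM mitoxantrone; hits displace the dye from DNA and so lower well fluorescence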
DNA CAG DR: disrupts DNA CAG TO-PRO-1 complex in dose response. shares compounds with rCAG binder. DNA CAG/GTC duplex TO-PRO-1 dye displacement fluorescence. IC50, µM. 250 compounds, 20% hits; in the data active = IC50 below about 10 µM
* = called active by the depositor.

`CCCCNC(=O)C1(C(=O)c2ccc(OC)cc2)CC(c2ccccc2C(F)(F)F)=NO1` (stereo unspecified) gave rCAG binder 0, SIAE primary 0, mABHD4 FP 3 and PRMT1 FP inh 2.
`COc1cc(/C=C2/C(=O)c3cccc([N+](=O)[O-])c3C2=O)c(Br)cc1O` gave rCAG binder 60*, SIAE primary -15, mABHD4 FP 46*, PRMT1 FP inh 62*, TCR-CD3 inh -7, rCAG bind conf 89* and DNA CAG counter 62*.
For O=C1CC2(CCN(C(=O)c3ccc(Br)cc3)CC2)Oc2ccccc21 the results were rCAG binder -6, SIAE primary 5, mABHD4 FP -6, PRMT1 FP inh 2 and TCR-CD3 inh 7.
CS(=O)(=O)c1cccc(C(=O)Nc2ccc(-c3nc4ccccc4[nH]3)cc2)c1 was read as rCAG binder 10, SIAE primary -22, mABHD4 FP -13, PRMT1 FP inh 3 and TCR-CD3 inh 2.
For CCN1C(=O)/C(=C\c2ccc(-c3ccc([N+](=O)[O-])cc3OC)o2)SC1=Nc1cccc(C(=O)O)c1 the results were rCAG binder 63*, SIAE primary 17, mABHD4 FP 29, PRMT1 FP inh 17, TCR-CD3 inh 12, rCAG bind conf 84* and DNA CAG counter 50*.
N#C/C(=C\c1ccc(C(=O)O)cc1)S(=O)(=O)c1cc(Br)ccc1Br was read as rCAG binder 55*, SIAE primary -9, mABHD4 FP -8, PRMT1 FP inh 6, TCR-CD3 inh 0, rCAG bind conf 12 and DNA CAG counter 1.
For CCCC1CCC2(CC1)CCC2OC(=S)Nc1cccc(I)c1 (stereo unspecified) the results were SIAE primary -2, mABHD4 FP -15 and PRMT1 FP inh -5.
Screening COc1ccc(C(=O)/C=C/c2cccc(OCc3ccccc3)c2)cc1CSCC(=O)O returned rCAG binder 60*, SIAE primary -28, mABHD4 FP -41, PRMT1 FP inh 11, TCR-CD3 inh 2, rCAG bind conf 83* and DNA CAG counter 44*.
Screening O=C(CCN1CCCCCC1)c1ccccc1 returned rCAG binder -1, SIAE primary 1, mABHD4 FP 5, PRMT1 FP inh -2 and TCR-CD3 inh 1.
`Cc1cc(C)c2c(n1)sc1c(O)cc(=O)[nH]c12` gave rCAG binder 15, SIAE primary -1, mABHD4 FP -2, PRMT1 FP inh 1 and TCR-CD3 inh 1.
For CSc1ccccc1NC(=O)CSCc1nc2sc(C)c(C)c2c(=O)[nH]1 the results were rCAG binder 3, SIAE primary -2, mABHD4 FP 1, PRMT1 FP inh 7 and TCR-CD3 inh -7.
`C#CCN1CC(N2CCN(CCO)CC2)CS1(=O)=O` (stereo unspecified) gave rCAG binder 0, SIAE primary -2, mABHD4 FP 7 and PRMT1 FP inh 1.
CC(C)c1nnc(NC(=O)c2nc(S(=O)(=O)Cc3ccccc3F)ncc2Cl)s1 was read as rCAG binder 16, SIAE primary 2, mABHD4 FP 2, PRMT1 FP inh 7 and TCR-CD3 inh 3.
Screening CCC(C)N(C(=O)CN1C(=O)C2CCCCN2C(=O)c2ccccc21)C(C)CC (stereo unspecified) returned rCAG binder -1, SIAE primary 3, mABHD4 FP 5 and PRMT1 FP inh 1.
COc1cc(/C=C/C(=O)Nc2ccc(S(=O)(=O)Nc3onc(C)c3C)cc2)cc(OC)c1OC was read as rCAG binder 53*, SIAE primary -10, mABHD4 FP -6, PRMT1 FP inh -1, TCR-CD3 inh -6, rCAG bind conf 51* and DNA CAG counter 19*.
For C[C@@H]1CN([C@@H](C)CO)S(=O)(=O)c2ccc(Br)cc2O[C@@H]1CN(C)Cc1ccc2c(c1)OCO2 the results were rCAG binder 4, SIAE primary 1, mABHD4 FP 3, PRMT1 FP inh -1 and TCR-CD3 inh 6.
Screening Cc1ccc(OCC(=O)Nc2nnc(S(=O)(=O)N3CCC(C)CC3)s2)cc1 returned rCAG binder 42*, SIAE primary 0, mABHD4 FP -7, PRMT1 FP inh 3, TCR-CD3 inh 0, rCAG bind conf 53* and DNA CAG counter 23*.
Screening Cc1cc(C)nc(NS(=O)(=O)c2ccc(NC(=O)C3(c4ccc([N+](=O)[O-])cc4)CCCC3)cc2)n1 returned rCAG binder 40*, SIAE primary -6, mABHD4 FP -9, PRMT1 FP inh -1, TCR-CD3 inh -2, rCAG bind conf 34 and DNA CAG counter 9.0*.
Screening COc1ccc(CNc2nc(=S)[nH]c3cc(OC)c(OC)cc23)cc1 returned rCAG binder 4, SIAE primary 2, mABHD4 FP 3, PRMT1 FP inh 3 and TCR-CD3 inh -1.
Screening COc1ccc(C(=O)/C=C/c2ccc(OCc3ccccc3)cc2)cc1CSCC(=O)O returned rCAG binder 57*, SIAE primary -19, mABHD4 FP -18, PRMT1 FP inh 4, TCR-CD3 inh -2, rCAG bind conf 78* and DNA CAG counter 36*.
`O=C(O)COc1ccc(/C=C/C(=O)c2ccc(C3CCCCC3)cc2)cc1` gave rCAG binder 48*, SIAE primary -6, mABHD4 FP -30, PRMT1 FP inh 0, TCR-CD3 inh 7, rCAG bind conf 68* and DNA CAG counter 29*.
For Cc1ccc(/C=C2\S/C(=N/S(=O)(=O)c3cccs3)NC2=O)cc1 the results were rCAG binder 60*, SIAE primary -31, mABHD4 FP -20, PRMT1 FP inh 0, TCR-CD3 inh 8, rCAG bind conf 65* and DNA CAG counter 24*.
Screening O=C1c2ccccc2C(c2nnnn2-c2ccc3c(c2)OCCO3)N1Cc1ccc2c(c1)OCO2 (stereo unspecified) returned rCAG binder 4, SIAE primary 2, mABHD4 FP 3, PRMT1 FP inh 2 and TCR-CD3 inh 4.
`O=C(O)CC1(CC(=O)Nc2cc(C(F)(F)F)cc(C(F)(F)F)c2)CCCCC1` gave rCAG binder 42*, SIAE primary 0, mABHD4 FP 2, PRMT1 FP inh 3, TCR-CD3 inh -6, rCAG bind conf 24 and DNA CAG counter 4.8*.
Screening O=C(O)C1=CC[C@@H](c2ccc(Cl)cc2)N(S(=O)(=O)c2ccc(Cl)cc2)[C@H]1c1ccc(F)cc1 returned rCAG binder 70*, SIAE primary -3, mABHD4 FP -4, PRMT1 FP inh 0, TCR-CD3 inh 6, rCAG bind conf 68* and DNA CAG counter 30*.
COc1cccc(OCC(=O)NNC(=S)Nc2ccc(Cl)cc2Cl)c1 was read as rCAG binder 57*, SIAE primary 3, mABHD4 FP 7, PRMT1 FP inh 3, TCR-CD3 inh 7, rCAG bind conf 47* and DNA CAG counter 15*.
